Activity calls are given as the source filed them. The rule behind the calls is not given here.
Legend:
[1] = target: Dual specificity tyrosine-phosphorylation-regulated kinase 1B (Homo sapiens) (UniProt Q9Y463); test: Binding affinity to wild-type human full length DYRK1B (M1 to S629 residues) expressed in bacterial expression system assessed as residual binding level at 1 uM by Kinomescan method relative to control
Method in brief: (§1)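 Kinomescan binding screen at 1 μM across 97 kinases.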

[2] = target: Phosphatidylinositol 4-phosphate 3-kinase C2 domain-containing subunit beta (Homo sapiens) (UniProt O00750); test: Binding affinity to wild-type human […] length PIK3C2B (M1 to L1634 residues) expressed in mammalian expression system assessed as residual binding level at 1 uM by Kinomescan method relative to control; method in brief: as §1
[3] = Drug level in BALB/c mouse plasma xenografted with human HGC27 cells at 100 mg/kg, po measured 0.5 hrs post last dose; assay type: ADME, organism-based
Method in brief: (§2)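 HGC-27 xenografted nude mice dosed po (0.5% cmc/Tween 80) or ip (saline); at end of treatment, 0.5 h after final dose, plasma and tumor tissue collected and compound concentration measured (ng/mL plasma, ng/g tumor).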

[4] = Terminal half life in ICR mouse at 30 mg/kg, po measured after 0.083 to 24 hrs by LC/MS/MS analysis; assay type: ADME, organism-based; settings: in vivo, read-out: beta t1/2 (converted)
Method in brief: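 Male-unspecified ICR mice, 3 per group iv (3 mg/kg in 10% DMSO/saline) and 5 per group po (30 mg/kg in 0.5% cmc/0.3% Tween 80). Blood sampled 0.033 (iv) or 0.083 (po) to 24 h. Plasma extracted with acetonitrile, analysed by LC/MS/MS; noncompartmental analysis.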

[5] = Toxicity in athymic nude BALB/c mouse xenografted with human HCT116 cells assessed as reduction in body weight at 100 to 150 mpk, po measured 2 times every week; assay type: organism-based; settings: in vivo
[6] = Half life in mouse liver microsomes preincubated for 5 mins followed by NADPH addition by LC/MS analysis; assay type: ADME, Microsome
Method in brief: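 Mouse liver microsomes (0.5 mg/mL protein) with compound preincubated 5 min at 37 °C, started with NADPH; quenched with acetonitrile at time points; LC/MS. T1/2 = 0.693/K from ln(concentration) vs time; Clint scaled with factor 3937.5.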

[7] = Drug level in BALB/c mouse plasma xenografted with human HGC27 cells at 200 mg/kg, po measured 0.5 hrs post last dose; assay type: ADME, organism-based; method in brief: as §2
[8] = tested on: Mus musculus; test: In vivo inhibition of PI3K in tumor of human HGC27 cells xenografted in athymic nude BALB/c mouse assessed as reduction in phosphorylated AKT expression at S473 residue by DAB staining based immunohistochemistry method; assay type: functional, organism-based
Method in brief: (§3)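 HGC-27 xenograft tumors from treated and vehicle mice immunostained for Ki67, Ac-H3 and p-AKT(S473) (200×); integrated optical density analysed; mean ± SEM, n = 5−7, one-way ANOVA versus vehicle.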

[9] = tested on: Mus musculus; test: In vivo inhibition of HDAC in tumor of human HGC27 cells xenografted in athymic nude BALB/c mouse assessed as increase in acetylated histone-H3 expression by DAB staining based immunohistochemistry method; assay type: functional, organism-based; method in brief: as §3
[10] = target: Histone deacetylase 1 (Homo sapiens, UniProt Q13547); test: Inhibition of recombinant C-terminal His/FLAG-tagged HDAC1 (unknown origin) expressed in baculovirus infected Sf9 insect cells using Ac-peptide as substrate preincubated for 15 mins followed by substrate addition and measured after 1 hr
[11] = organism: Homo sapiens; test: Selectivity ratio, ratio of IC50 for recombinant human PI3Kalpha to recombinant human His-tagged PIK3CD/PIK3R1 expressed in baculovirus expression system
[12] = organism: Homo sapiens; test: Inhibition of PI3K in human HCT116 cells assessed as reduction in AKT phosphorylation at S473 residue at 0.02 to 0.5 uM after 16 hrs by Western blot analysis; assay type: cell-based
Method in brief: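 Immunoblot of HCT116 lysates (RIPA). 40 μg protein per lane on 10−12% SDS-PAGE, transferred to nitrocellulose, blocked 0.5 h in 5% milk/TBST. Primary antibodies 1:1000 overnight at 4 °C, secondary 1:1000 for 1 h, bands visualized by enhanced ECL.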

[13] = target: Histone deacetylase (Homo sapiens) (UniProt Q13547+O15379+Q9UBN7+Q92769+Q9UQL6+Q8WUI4+Q9BY41+Q96DB2+P56524+Q9UKV0+Q969S8); test: Inhibition of HDAC in human HCT116 cells assessed as increase in acetylated histone H3 levels after 16 hrs by Western blot analysis; assay type: cell-based
Method in brief: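 HCT116 cells lysed in RIPA after washes in cold PBS. 40 μg protein run on 10−12% SDS-PAGE and transferred to nitrocellulose. Membrane blocked in 5% milk/TBST for 0.5 h, primary antibodies 1:1000 overnight at 4 °C, secondary 1:1000 for 1 h, ECL detection.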

Chain of Phosphatidylinositol 4-phosphate 3-kinase C2 domain-containing subunit beta (Homo sapiens) (O00750 whole entry, the tested form may be a part): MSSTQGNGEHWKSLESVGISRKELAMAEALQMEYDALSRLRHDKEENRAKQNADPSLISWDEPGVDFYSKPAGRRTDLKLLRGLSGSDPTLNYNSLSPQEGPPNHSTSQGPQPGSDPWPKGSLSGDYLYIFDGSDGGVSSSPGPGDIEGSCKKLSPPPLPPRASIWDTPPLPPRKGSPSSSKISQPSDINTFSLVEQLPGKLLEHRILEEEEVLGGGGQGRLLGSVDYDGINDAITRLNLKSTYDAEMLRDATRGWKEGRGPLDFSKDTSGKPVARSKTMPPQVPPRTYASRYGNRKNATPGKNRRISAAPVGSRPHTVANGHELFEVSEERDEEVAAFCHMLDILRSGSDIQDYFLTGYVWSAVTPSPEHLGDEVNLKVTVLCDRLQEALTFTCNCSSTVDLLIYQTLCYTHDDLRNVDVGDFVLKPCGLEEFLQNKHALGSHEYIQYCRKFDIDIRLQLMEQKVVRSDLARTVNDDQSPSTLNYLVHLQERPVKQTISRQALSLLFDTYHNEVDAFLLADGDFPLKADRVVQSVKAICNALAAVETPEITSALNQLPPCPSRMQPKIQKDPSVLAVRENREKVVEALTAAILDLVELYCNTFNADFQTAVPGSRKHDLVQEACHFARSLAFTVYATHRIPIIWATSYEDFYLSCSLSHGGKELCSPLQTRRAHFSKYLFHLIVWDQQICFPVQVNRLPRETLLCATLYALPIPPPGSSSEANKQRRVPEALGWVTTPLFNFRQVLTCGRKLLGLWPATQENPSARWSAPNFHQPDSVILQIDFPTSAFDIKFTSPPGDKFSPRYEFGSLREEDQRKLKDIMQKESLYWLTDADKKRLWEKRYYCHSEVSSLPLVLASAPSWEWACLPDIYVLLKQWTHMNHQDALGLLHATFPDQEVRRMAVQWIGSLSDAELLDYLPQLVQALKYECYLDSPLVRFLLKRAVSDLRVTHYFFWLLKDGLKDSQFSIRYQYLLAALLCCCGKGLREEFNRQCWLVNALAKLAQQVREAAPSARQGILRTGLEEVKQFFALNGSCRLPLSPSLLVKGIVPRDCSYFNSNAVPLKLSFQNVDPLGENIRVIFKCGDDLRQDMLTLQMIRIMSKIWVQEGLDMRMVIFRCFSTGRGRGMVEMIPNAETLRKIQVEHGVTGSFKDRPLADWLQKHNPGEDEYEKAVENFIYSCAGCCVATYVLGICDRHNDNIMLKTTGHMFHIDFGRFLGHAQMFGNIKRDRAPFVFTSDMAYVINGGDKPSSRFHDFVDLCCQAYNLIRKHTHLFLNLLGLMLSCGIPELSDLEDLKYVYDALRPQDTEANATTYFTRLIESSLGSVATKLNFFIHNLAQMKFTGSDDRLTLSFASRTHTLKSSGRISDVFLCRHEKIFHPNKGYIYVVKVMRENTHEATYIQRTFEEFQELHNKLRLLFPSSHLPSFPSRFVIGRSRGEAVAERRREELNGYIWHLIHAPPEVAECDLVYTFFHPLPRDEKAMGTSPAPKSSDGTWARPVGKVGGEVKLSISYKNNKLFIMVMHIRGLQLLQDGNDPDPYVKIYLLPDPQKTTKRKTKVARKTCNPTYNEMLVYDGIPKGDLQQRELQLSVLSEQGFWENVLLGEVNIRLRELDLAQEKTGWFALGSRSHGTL
Chain of Histone deacetylase 1 (Q13547 whole entry): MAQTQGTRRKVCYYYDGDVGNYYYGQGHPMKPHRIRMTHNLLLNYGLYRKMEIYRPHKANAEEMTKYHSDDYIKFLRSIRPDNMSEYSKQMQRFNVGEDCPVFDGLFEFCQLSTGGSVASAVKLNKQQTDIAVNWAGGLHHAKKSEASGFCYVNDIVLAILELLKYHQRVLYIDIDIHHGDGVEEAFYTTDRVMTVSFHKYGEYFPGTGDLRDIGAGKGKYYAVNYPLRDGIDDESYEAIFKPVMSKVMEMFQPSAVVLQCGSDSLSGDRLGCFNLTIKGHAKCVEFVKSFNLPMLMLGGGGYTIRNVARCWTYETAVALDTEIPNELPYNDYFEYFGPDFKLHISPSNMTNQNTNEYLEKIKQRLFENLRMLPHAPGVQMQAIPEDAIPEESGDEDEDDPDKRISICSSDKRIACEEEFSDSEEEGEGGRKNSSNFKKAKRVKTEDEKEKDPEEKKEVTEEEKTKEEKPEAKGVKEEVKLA
Chain of Dual specificity tyrosine-phosphorylation-regulated kinase 1B (Homo sapiens) (Q9Y463 whole entry, looked up, the tested form may be a part): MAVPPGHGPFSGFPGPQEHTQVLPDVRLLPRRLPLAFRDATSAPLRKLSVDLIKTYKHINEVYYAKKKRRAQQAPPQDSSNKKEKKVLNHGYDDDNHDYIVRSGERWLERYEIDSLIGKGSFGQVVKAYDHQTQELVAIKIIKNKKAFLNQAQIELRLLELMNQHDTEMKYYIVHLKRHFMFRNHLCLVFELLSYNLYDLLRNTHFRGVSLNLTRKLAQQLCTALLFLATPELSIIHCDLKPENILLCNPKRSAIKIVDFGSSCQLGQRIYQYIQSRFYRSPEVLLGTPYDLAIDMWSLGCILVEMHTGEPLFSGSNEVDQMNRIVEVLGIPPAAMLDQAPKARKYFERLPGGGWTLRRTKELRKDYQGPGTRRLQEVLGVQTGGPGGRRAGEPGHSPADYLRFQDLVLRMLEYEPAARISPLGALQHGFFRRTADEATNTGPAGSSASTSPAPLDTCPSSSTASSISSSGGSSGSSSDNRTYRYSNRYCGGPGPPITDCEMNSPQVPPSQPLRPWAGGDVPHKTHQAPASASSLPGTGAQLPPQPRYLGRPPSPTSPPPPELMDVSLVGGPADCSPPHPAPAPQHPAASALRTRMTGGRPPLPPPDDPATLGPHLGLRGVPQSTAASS

| SMILES | Activity [1] [%] | Activity [2] [%] | concentration at 0.5 h [3] [ng/mL] | half-life [4] [h] | Activity [5] | half-life [6] [h] | concentration at 0.5 h [7] [ng/mL] | inhibition [8] | inhibition [9] | IC50 [10] [nM] | Ratio IC50 [11] | inhibition [12] | inhibition [13] |
| --- | --- | --- | --- | --- | --- | --- | --- | --- | --- | --- | --- | --- | --- |
| COc1ncc(-c2cc(OCCCCCCC(=O)NO)c3ncnc(C)c3c2)cc1F | 29 | 27 | 179 | 2.07 | Toxic | 0.41 | 232 | Active | Active |  |  |  |  |
| COc1ccc(-c2cc(OCCN(C)c3ncc(C(=O)NO)cn3)c3ncnc(C)c3c2)cn1 |  |  |  |  |  |  |  |  |  | 1.3 | > 5 | Active | Dose-dependent effect |

Reference: ChEMBL document CHEMBL4311940, “Design, Synthesis, and Biological Evaluation of 4-Methyl Quinazoline Derivatives as Anticancer Agents Simultaneously Targeting Phosphoinositide 3-Kinases and Histone Deacetylases” (J Med Chem, 2019)
